Assay results from ChEMBL document CHEMBL4325893, “Synthesis and antibacterial profiles of targeted triclosan derivatives” (2019).
≈ marks a conversion by molar mass, not a printed value.

Legend:
[1] = Antibacterial activity against Salmonella enterica subspecies enterica serotype Dublin OCC 627 after 18 hrs; type: functional, Salmonella enterica subsp. enterica serovar Dublin; details: OCC 627, 18 h
In short: (§1)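 Broth microdilution in Nutrient Broth No. 2; stocks in ethanol diluted to 0.01–128 µg/ml (triclosan) or 0.25–256 µg/ml (glycosides). Overnight 37 °C NB2 cultures diluted 1 in 10^4 in saline and added to the dilutions. Incubation at 37 °C with agitation, OD read every 15 min; MIC is the lowest concentration preventing any OD rise after 18 h.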

[2] = tested on: Staphylococcus aureus; assay: Antibacterial activity against Staphylococcus aureus ATCC 25923 after 18 hrs; type: functional; details: ATCC 25923, 18 h; in short: as §1
[3] = tested on: Streptococcus pneumoniae; assay: Antibacterial activity against Streptococcus pneumoniae 6305 after 18 hrs; type: functional; details: Streptococcus pneumoniae, 6305, 18 h
In short: (§2)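 Broth microdilution in Nutrient Broth No. 2. Ethanol stocks were diluted in broth to 0.01–128 µg/ml for triclosan and 0.25–256 µg/ml for glycosides. Overnight 37°C NB2 cultures were diluted 1 in 10^4 in saline and added to the wells. Plates were incubated at 37°C with OD read every 15 min after agitation. MIC was the lowest concentration giving no OD increase at 18 h.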

[4] = tested on: Staphylococcus epidermidis; assay: Antibacterial activity against Staphylococcus epidermidis ATCC 12228 after 18 hrs; type: functional; details: ATCC 12228, 18 h; in short: as §1
[5] = tested on: Streptococcus agalactiae; assay: Antibacterial activity against Streptococcus agalactiae OCC 182 after 18 hrs; type: functional; details: OCC 182, 18 h; in short: as §2
[6] = tested on: Staphylococcus aureus; assay: Antibacterial activity against Staphylococcus aureus OCC 104 after 18 hrs; type: functional; details: OCC 104, 18 h; in short: as §1
[7] = tested on: Serratia marcescens; assay: Antibacterial activity against Serratia marcescens OCC 217 after 18 hrs; type: functional; details: OCC 217, 18 h; in short: as §1
[8] = tested on: Salmonella typhimurium; assay: Antibacterial activity against Salmonella enterica subspecies enterica serotype typhimurium ATCC 14028 after 18 hrs; type: functional, Salmonella enterica subsp. enterica serovar Typhimurium; details: ATCC 14028, 18 h; in short: as §1
[9] = Antibacterial activity against Salmonella enterica subspecies enterica serotype Infantis OCC 2133 after 18 hrs; type: functional, Salmonella enterica subsp. enterica serovar Infantis; details: OCC 2133, 18 h; in short: as §1
[10] = tested on: Staphylococcus aureus; assay: Antibacterial activity against Staphylococcus aureus NCTC 13758 after 18 hrs; type: functional; details: NCTC 13758, 18 h; in short: as §1
[11] = tested on: Proteus mirabilis; assay: Antibacterial activity against Proteus mirabilis ATCC 12453 after 18 hrs; type: functional; details: ATCC 12453, 18 h; in short: as §1
[12] = Antibacterial activity against Enterobacter cloacae ATCC 13047 after 18 hrs; type: functional, Enterobacter cloacae subsp. cloacae; details: ATCC 13047, 18 h; in short: as §1
[13] = tested on: Bacillus subtilis; assay: Antibacterial activity against Bacillus subtilis NCTC 10073 after 18 hrs; type: functional; details: NCTC 10073, 18 h; in short: as §1
[14] = Antibacterial activity against Salmonella enterica subspecies enterica serotype Arizonae OCC 706 after 18 hrs; type: functional, Salmonella enterica subsp. enterica serovar Arizonae; details: OCC 706, 18 h; in short: as §1
[15] = tested on: Staphylococcus aureus; assay: Antibacterial activity against Staphylococcus aureus ATCC 9144 after 18 hrs; type: functional; details: ATCC 9144, 18 h; in short: as §1
[16] = tested on: Proteus vulgaris; assay: Antibacterial activity against Proteus vulgaris OCC 195 after 18 hrs; type: functional; details: OCC 195, 18 h; in short: as §1
[17] = tested on: Staphylococcus aureus; assay: Antibacterial activity against Staphylococcus aureus ATCC 6538 after 18 hrs; type: functional; details: ATCC 6538, 18 h; in short: as §1
[18] = tested on: Staphylococcus saprophyticus; assay: Antibacterial activity against Staphylococcus saprophyticus ATCC 15305 after 18 hrs; type: functional; details: ATCC 15305, 18 h; in short: as §2
[19] = Antibacterial activity against Salmonella enterica subspecies enterica serotype Virchow NCTC 5742 after 18 hrs; type: functional, Salmonella enterica subsp. enterica serovar Virchow; details: NCTC 5742, 18 h; in short: as §1
[20] = tested on: Escherichia coli; assay: Antibacterial activity against Escherichia coli ATCC 10536 after 18 hrs; type: functional; details: ATCC 10536, 18 h; in short: as §1
[21] = tested on: Klebsiella aerogenes; assay: Antibacterial activity against Klebsiella aerogenes NCTC 8167 after 18 hrs; type: functional; details: NCTC 8167, 18 h; in short: as §1
[22] = tested on: Klebsiella aerogenes; assay: Antibacterial activity against Enterobacter aerogenes ATCC 13048 after 18 hrs; type: functional; details: ATCC 13048, 18 h; in short: as §1
[23] = tested on: Escherichia coli; assay: Antibacterial activity against Escherichia coli ATCC 8739 after 18 hrs; type: functional; details: ATCC 8739, 18 h; in short: as §1
[24] = tested on: Escherichia coli; assay: Antibacterial activity against Escherichia coli OCC 122 after 18 hrs; type: functional; details: OCC 122, 18 h; in short: as §1
[25] = tested on: Escherichia coli; assay: Antibacterial activity against Escherichia coli NCTC 13216 after 18 hrs; type: functional; details: NCTC 13216, 18 h; in short: as §1
[26] = tested on: Bacillus cereus; assay: Antibacterial activity against Bacillus cereus ATCC 14579 after 18 hrs; type: functional; details: ATCC 14579, 18 h; in short: as §1
[27] = tested on: Staphylococcus haemolyticus; assay: Antibacterial activity against Staphylococcus haemolyticus OCC 2223 after 18 hrs; type: functional; details: OCC 2223, 18 h; in short: as §2
[28] = tested on: Klebsiella pneumoniae; assay: Antibacterial activity against Klebsiella pneumoniae ATCC 13883 after 18 hrs; type: functional; details: ATCC 13883, 18 h; in short: as §1

- MIC [1]: 16 to 32 µg/mL (≈ 35.4 to 70.8 µM)
- MIC [2]: 4 to 8 µg/mL (≈ 8.86 to 17.7 µM)
- MIC [3]: 128 µg/mL (≈ 283 µM)
- MIC [4]: 8 to 16 µg/mL (≈ 17.7 to 35.4 µM)
- MIC [5]: 256 µg/mL (≈ 567 µM)
- MIC [6]: 4 to 8 µg/mL (≈ 8.86 to 17.7 µM)
- MIC [7]: > 256 µg/mL
- MIC [8]: 16 to 32 µg/mL (≈ 35.4 to 70.8 µM)
- MIC [9]: 16 to 32 µg/mL (≈ 35.4 to 70.8 µM)
- MIC [10]: 4 to 8 µg/mL (≈ 8.86 to 17.7 µM)
- MIC [11]: 16 µg/mL (≈ 35.4 µM)
- MIC [12]: 16 µg/mL (≈ 35.4 µM)
- MIC [13]: 256 µg/mL (≈ 567 µM)
- MIC [14]: 16 to 32 µg/mL (≈ 35.4 to 70.8 µM)
- MIC [15]: 4 to 8 µg/mL (≈ 8.86 to 17.7 µM)
- MIC [16]: 64 µg/mL (≈ 142 µM)
- MIC [17]: 4 to 8 µg/mL (≈ 8.86 to 17.7 µM)
- MIC [18]: 64 µg/mL (≈ 142 µM)
- MIC [19]: 16 to 32 µg/mL (≈ 35.4 to 70.8 µM)
- MIC [20]: 8 to 64 µg/mL (≈ 17.7 to 142 µM)
- MIC [21]: 32 µg/mL (≈ 70.8 µM)
- MIC [22]: 64 µg/mL (≈ 142 µM)
- MIC [23]: 8 to 64 µg/mL (≈ 17.7 to 142 µM)
- MIC [24]: 8 to 64 µg/mL (≈ 17.7 to 142 µM)
- MIC [25]: 8 to 64 µg/mL (≈ 17.7 to 142 µM)
- MIC [26]: 256 µg/mL (≈ 567 µM)
- MIC [28]: 0.5 µg/mL (≈ 1.11 µM)
SMILES: OC[C@H]1O[C@@H](Oc2cc(Cl)ccc2Oc2ccc(Cl)cc2Cl)[C@H](O)[C@@H](O)[C@@H]1O
- MIC [27]: 16 µg/mL (≈ 35.4 µM)
